# Reference: ChEMBL document CHEMBL1800036, “A novel HDAC inhibitor with a hydroxy-pyrimidine scaffold” (Bioorg Med Chem Lett, 2011)
# What was measured:
# Histone deacetylase 8 = target: T1, Histone deacetylase 8 (Homo sapiens, UniProt Q9BY41); assay: Inhibition of recombinant HDAC8 assessed as inhibition of fluorogenic aminocoumarin release from substrate by trypsin-coupled biochemical assay
# T1 sequence (Q9BY41 whole entry): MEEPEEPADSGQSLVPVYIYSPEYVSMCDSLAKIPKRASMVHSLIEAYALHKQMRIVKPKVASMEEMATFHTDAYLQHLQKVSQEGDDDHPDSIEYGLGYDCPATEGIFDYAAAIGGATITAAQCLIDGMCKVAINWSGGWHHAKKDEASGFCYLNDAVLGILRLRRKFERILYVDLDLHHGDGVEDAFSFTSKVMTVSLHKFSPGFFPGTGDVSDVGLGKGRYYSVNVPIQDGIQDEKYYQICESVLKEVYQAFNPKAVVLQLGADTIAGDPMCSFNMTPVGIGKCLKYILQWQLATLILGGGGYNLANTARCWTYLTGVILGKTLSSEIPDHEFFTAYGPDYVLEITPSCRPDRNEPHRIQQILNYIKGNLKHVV
# In short: (§1)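 Trypsin-coupled fluorogenic assay. Substrate is an acetylated lysine tripeptide amide-linked to aminocoumarin (AMC). HDAC deacetylation allows trypsin to release AMC, and the fluorescence increase is read. Compound was tested at various concentrations and normalized to a DMSO control. IC50 was derived by non-linear regression fit.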
# Histone deacetylase 1 = Histone deacetylase 1 (Homo sapiens, UniProt Q13547); assay: Inhibition of recombinant HDAC1 assessed as inhibition of fluorogenic aminocoumarin release from substrate by trypsin-coupled biochemical assay; in short: as §1
# Chain of Histone deacetylase 1 (Q13547 whole entry): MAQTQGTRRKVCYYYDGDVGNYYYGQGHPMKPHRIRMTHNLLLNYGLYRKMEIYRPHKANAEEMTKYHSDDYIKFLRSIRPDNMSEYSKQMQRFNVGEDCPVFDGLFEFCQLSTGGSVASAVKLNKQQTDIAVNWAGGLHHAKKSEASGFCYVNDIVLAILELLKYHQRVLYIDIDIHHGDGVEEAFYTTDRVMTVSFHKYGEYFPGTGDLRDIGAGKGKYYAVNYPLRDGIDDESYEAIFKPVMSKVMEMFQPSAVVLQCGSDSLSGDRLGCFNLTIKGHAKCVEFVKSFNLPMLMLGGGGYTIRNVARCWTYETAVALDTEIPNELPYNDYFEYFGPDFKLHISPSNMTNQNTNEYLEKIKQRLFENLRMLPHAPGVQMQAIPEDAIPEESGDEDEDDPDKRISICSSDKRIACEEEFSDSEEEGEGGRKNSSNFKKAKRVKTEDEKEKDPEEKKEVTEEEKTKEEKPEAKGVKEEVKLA
# [1] = target: T2, Protein deacetylase HDAC6 (Homo sapiens, UniProt Q9UBN7); assay: Inhibition of recombinant HDAC6 assessed as inhibition of fluorogenic aminocoumarin release from substrate by trypsin-coupled biochemical assay; in short: as §1
# T2 sequence (Q9UBN7 whole entry): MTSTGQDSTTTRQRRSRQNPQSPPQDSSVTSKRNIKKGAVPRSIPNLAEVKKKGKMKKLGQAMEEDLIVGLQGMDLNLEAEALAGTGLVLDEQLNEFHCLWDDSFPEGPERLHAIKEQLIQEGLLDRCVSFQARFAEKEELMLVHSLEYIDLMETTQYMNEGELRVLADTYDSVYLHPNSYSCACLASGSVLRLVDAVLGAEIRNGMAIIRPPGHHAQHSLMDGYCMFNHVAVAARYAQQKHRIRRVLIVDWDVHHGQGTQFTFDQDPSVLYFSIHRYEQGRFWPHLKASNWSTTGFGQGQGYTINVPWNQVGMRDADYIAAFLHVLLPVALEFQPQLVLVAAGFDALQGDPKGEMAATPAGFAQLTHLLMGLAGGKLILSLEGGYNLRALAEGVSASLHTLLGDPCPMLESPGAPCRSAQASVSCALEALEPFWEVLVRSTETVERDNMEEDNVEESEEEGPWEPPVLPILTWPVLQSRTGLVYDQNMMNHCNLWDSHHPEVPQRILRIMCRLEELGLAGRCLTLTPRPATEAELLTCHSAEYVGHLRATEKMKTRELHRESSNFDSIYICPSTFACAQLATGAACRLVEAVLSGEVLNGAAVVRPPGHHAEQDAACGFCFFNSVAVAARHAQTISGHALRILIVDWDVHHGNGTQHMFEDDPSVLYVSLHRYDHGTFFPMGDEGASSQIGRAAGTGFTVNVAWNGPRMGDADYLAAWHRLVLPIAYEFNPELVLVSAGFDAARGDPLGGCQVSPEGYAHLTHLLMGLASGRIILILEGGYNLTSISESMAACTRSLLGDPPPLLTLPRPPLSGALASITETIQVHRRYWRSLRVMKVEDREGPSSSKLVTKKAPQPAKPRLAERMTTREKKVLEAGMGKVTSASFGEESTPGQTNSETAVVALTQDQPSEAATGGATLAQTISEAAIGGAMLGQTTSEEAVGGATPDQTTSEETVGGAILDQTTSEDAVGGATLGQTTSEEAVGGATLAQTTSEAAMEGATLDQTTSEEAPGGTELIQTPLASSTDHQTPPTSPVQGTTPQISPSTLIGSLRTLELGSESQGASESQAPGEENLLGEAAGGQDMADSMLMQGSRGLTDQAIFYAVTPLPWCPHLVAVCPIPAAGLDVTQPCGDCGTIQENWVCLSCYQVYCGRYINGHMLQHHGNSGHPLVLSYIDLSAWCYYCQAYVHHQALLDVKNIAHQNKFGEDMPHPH
# Histone deacetylase 2 = Histone deacetylase 2 (Homo sapiens, UniProt Q92769); assay: Inhibition of recombinant HDAC2 assessed as inhibition of fluorogenic aminocoumarin release from substrate by trypsin-coupled biochemical assay
# Chain of Histone deacetylase 2 (Q92769 whole entry): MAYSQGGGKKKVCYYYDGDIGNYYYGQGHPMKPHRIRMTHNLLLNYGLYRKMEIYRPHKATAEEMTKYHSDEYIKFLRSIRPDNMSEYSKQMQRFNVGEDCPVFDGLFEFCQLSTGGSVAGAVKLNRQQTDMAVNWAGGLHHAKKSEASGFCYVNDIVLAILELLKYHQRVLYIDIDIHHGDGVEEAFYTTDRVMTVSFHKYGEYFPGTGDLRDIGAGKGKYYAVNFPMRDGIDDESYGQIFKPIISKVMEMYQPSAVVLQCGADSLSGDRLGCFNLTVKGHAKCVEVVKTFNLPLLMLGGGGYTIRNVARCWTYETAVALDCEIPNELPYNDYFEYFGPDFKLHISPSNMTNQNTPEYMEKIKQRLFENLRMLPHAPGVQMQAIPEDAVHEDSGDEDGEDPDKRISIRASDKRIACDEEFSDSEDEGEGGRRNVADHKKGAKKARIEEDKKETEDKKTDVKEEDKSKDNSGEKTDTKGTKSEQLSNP
# Histone deacetylase 9 = Histone deacetylase 9 (Homo sapiens, UniProt Q9UKV0); assay: Inhibition of recombinant HDAC9 assessed as inhibition of fluorogenic aminocoumarin release from substrate by trypsin-coupled biochemical assay; in short: as §1
# Chain of Histone deacetylase 9 (Q9UKV0 whole entry): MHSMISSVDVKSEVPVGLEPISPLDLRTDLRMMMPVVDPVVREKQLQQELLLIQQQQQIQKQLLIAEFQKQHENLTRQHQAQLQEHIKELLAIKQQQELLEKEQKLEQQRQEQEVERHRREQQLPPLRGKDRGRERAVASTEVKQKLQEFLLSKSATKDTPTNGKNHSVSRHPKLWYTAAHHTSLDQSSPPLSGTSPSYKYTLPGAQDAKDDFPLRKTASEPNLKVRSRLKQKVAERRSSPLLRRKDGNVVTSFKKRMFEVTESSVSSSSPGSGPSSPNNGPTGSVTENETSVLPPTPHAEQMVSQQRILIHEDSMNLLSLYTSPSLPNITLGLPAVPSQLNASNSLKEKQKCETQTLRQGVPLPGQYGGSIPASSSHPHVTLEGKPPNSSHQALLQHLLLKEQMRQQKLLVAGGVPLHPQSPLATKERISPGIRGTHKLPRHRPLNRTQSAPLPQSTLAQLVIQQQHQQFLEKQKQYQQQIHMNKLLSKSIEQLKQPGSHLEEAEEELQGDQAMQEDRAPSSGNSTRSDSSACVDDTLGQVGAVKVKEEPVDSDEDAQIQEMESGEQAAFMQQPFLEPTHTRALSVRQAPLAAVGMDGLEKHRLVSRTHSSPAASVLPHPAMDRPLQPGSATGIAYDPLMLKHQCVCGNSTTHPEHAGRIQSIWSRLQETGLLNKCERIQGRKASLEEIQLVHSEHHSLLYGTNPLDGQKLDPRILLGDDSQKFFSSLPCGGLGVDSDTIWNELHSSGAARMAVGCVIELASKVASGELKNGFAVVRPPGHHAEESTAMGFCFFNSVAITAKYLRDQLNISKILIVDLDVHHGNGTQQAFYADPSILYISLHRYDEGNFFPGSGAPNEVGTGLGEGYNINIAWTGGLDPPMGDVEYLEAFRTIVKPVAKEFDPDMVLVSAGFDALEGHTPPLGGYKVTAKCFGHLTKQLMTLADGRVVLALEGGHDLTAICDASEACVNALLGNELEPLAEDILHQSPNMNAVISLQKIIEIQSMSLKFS
# Histone deacetylase 5 = Histone deacetylase 5 (Homo sapiens, UniProt Q9UQL6); assay: Inhibition of recombinant HDAC5 assessed as inhibition of fluorogenic aminocoumarin release from substrate by trypsin-coupled biochemical assay; in short: as §1
# Chain of Histone deacetylase 5 (Q9UQL6 whole entry): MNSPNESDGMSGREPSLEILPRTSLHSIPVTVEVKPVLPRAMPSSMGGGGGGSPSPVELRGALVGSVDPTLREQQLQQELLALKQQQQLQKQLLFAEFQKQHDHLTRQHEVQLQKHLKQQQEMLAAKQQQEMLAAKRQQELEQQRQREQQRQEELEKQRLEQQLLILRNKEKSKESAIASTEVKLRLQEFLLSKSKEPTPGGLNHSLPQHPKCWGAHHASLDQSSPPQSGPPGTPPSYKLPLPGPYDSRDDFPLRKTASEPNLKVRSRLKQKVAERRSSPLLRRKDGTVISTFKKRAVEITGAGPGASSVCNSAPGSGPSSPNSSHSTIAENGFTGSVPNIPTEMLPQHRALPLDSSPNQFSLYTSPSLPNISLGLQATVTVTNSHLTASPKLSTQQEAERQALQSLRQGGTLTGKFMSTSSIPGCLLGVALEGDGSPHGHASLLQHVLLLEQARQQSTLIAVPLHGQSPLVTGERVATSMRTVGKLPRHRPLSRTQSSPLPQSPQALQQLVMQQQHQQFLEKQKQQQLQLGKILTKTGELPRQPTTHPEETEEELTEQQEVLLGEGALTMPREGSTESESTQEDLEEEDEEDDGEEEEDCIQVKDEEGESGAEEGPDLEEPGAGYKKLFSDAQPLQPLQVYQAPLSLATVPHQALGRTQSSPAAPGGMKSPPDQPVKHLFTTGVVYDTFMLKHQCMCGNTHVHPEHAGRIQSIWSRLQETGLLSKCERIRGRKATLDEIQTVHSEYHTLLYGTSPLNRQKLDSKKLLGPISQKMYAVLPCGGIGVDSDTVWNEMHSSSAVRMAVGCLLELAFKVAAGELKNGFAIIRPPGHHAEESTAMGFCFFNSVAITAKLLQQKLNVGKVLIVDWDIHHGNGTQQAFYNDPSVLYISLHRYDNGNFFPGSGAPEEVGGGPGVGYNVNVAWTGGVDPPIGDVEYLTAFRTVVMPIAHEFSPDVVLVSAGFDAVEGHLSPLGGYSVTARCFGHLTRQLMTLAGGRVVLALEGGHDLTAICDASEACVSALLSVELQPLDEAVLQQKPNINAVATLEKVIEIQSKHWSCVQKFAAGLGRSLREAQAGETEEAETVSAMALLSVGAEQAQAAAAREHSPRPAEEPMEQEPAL
# Histone deacetylase 3 = Histone deacetylase 3 (Homo sapiens, UniProt O15379); assay: Inhibition of recombinant HDAC3 assessed as inhibition of fluorogenic aminocoumarin release from substrate by trypsin-coupled biochemical assay; in short: as §1
# Chain of Histone deacetylase 3 (O15379 whole entry): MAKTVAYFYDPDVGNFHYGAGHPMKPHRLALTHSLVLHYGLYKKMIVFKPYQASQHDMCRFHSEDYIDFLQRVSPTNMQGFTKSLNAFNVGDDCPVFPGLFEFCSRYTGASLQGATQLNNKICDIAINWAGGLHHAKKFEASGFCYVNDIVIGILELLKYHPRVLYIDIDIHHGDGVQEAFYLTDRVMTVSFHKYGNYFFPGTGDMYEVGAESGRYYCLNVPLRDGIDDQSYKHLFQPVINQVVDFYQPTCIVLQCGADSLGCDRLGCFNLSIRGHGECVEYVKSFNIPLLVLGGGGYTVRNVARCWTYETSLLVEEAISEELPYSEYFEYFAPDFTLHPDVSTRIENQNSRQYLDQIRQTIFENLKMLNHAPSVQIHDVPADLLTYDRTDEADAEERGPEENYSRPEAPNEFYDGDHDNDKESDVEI
# Histone deacetylase 7 = target: T3, Histone deacetylase 7 (Homo sapiens, UniProt Q8WUI4); assay: Inhibition of recombinant HDAC7 assessed as inhibition of fluorogenic aminocoumarin release from substrate by trypsin-coupled biochemical assay
# T3 sequence (Q8WUI4 whole entry): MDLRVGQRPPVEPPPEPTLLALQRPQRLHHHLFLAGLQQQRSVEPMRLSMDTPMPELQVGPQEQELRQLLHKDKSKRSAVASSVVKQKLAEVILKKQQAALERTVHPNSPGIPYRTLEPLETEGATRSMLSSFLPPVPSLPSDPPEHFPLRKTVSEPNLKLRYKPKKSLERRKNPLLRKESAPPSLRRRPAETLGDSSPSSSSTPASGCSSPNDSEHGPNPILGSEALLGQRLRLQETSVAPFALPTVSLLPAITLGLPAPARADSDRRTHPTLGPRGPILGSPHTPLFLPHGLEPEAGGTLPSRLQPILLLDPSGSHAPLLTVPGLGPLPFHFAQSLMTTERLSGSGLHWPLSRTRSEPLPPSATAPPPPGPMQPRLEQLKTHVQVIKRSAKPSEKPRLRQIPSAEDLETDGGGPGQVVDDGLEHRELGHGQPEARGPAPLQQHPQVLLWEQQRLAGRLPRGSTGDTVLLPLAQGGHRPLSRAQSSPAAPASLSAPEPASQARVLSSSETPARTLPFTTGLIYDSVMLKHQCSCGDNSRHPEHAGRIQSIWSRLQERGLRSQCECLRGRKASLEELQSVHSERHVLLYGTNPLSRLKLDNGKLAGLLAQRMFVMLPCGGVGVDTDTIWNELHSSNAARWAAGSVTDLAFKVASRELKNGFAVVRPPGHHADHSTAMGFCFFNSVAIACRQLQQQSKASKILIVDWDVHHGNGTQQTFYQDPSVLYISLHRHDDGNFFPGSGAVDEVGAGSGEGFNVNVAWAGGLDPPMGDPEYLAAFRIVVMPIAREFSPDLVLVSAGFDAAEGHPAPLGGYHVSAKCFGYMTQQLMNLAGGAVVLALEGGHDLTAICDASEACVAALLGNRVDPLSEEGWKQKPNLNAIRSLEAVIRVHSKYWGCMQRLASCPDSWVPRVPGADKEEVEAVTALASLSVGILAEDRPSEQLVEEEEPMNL
# Histone deacetylase 4 = Histone deacetylase 4 (Homo sapiens, UniProt P56524); assay: Inhibition of recombinant HDAC4 assessed as inhibition of fluorogenic aminocoumarin release from substrate by trypsin-coupled biochemical assay; in short: as §1
# Chain of Histone deacetylase 4 (P56524 whole entry): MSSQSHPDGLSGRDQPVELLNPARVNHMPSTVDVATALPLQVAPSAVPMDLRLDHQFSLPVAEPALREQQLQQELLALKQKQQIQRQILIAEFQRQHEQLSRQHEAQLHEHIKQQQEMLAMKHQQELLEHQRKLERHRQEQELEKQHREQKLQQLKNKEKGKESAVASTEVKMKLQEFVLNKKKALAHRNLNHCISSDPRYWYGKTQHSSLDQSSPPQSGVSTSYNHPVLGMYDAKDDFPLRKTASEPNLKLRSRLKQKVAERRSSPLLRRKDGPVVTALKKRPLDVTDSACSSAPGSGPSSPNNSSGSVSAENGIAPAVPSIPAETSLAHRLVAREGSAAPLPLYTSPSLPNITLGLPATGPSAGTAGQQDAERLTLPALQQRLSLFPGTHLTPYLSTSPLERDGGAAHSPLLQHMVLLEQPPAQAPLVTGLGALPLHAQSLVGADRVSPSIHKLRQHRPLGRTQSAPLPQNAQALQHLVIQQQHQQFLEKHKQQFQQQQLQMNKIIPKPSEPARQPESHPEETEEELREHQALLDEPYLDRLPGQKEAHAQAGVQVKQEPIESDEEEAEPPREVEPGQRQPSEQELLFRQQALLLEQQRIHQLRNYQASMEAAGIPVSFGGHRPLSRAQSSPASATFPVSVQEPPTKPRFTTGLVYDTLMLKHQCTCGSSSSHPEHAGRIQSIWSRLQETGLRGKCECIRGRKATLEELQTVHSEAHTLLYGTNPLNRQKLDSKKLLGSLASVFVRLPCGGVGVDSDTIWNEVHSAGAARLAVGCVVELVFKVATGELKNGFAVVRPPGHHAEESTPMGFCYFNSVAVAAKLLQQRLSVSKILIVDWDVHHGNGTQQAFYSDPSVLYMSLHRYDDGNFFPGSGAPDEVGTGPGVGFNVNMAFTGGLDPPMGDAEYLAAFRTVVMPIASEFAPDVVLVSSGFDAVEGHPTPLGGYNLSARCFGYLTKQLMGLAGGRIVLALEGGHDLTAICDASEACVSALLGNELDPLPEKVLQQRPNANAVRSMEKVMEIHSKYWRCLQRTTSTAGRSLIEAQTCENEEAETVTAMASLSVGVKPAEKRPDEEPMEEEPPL
Structure (SMILES),IC50 (Histone deacetylase 8) [µM],IC50 (Histone deacetylase 1) [µM],IC50 [1] [µM],IC50 (Histone deacetylase 2) [µM],IC50 (Histone deacetylase 9) [µM],IC50 (Histone deacetylase 5) [µM],IC50 (Histone deacetylase 3) [µM],IC50 (Histone deacetylase 7) [µM],IC50 (Histone deacetylase 4) [µM]
CCOC(=O)CC(=O)CSc1nc(C)cc(O)n1,> 100,77.2,7.2,69.3,> 100,48.6,40,> 100,> 100
CC(=O)Nc1ccc(CSc2nc(C)cc(O)n2)cc1,> 100,> 100,> 100,> 100,> 100,> 100,> 100,> 100,> 100
CC(=O)Nc1ccc(C(=O)CSc2nc(C)cc(C)n2)cc1,> 100,> 100,> 100,> 100,> 100,> 100,> 100,> 100,> 100
CC(=O)Nc1ccc(C(=O)COc2cc(C)cc(=O)[nH]2)cc1,> 100,> 100,> 100,> 100,> 100,> 100,> 100,> 100,> 100
Cc1cc(O)nc(SCC(=O)c2ccc(O)c(O)c2)n1,> 100,> 100,16.7,> 100,> 100,> 100,> 100,> 100,> 100
Cc1cc(=O)[nH]c(SCC(=O)NCCCCc2ccccc2)n1,> 100,> 100,> 100,> 100,> 100,> 100,> 100,> 100,> 100
CC(=O)Nc1ccc(C(O)CSc2nc(C)cc(O)n2)cc1 (stereo not given),> 100,> 100,> 100,> 100,> 100,> 100,> 100,> 100,> 100
CC(=O)Nc1ccc(C(=O)CSc2cccc(O)c2)cc1,> 100,> 100,> 100,> 100,> 100,> 100,> 100,> 100,> 100
CC(=O)CSc1nc(C)cc(=O)[nH]1,> 100,> 100,> 100,> 100,> 100,> 100,> 100,> 100,> 100
COc1ccc(C(=O)CSc2nc(C)cc(O)n2)cc1,> 100,> 100,60.9,> 100,> 100,> 100,> 100,> 100,> 100
CC(=O)N(C)c1ccc(C(=O)CSc2nc(C)cc(O)n2)cc1,> 100,> 100,> 100,> 100,> 100,> 100,> 100,> 100,> 100
COC(=O)CSc1nc(C)cc(=O)[nH]1,> 100,> 100,> 100,> 100,> 100,> 100,> 100,> 100,> 100
Cc1cc(=O)[nH]c(SCC(=O)c2ccc(C(C)(C)C)cc2)n1,> 100,> 100,> 100,> 100,> 100,94.3,> 100,> 100,> 100
CC(=O)Nc1ccc(C(=O)COc2nc(C)cc(O)n2)cc1,> 100,> 100,88,> 100,11.7,16.7,> 100,,54.2
Cc1cc(O)nc(SCC(=O)C(C)(C)C)n1,> 100,> 100,> 100,> 100,> 100,> 100,> 100,> 100,> 100
COc1cc(C)nc(SCC(=O)c2ccc(NC(C)=O)cc2)n1,> 100,> 100,> 100,> 100,> 100,> 100,> 100,> 100,> 100
Cc1cc(O)nc(SCC(=O)NCCc2ccccc2)n1,> 100,> 100,> 100,> 100,> 100,> 100,> 100,> 100,> 100
Cc1cc(O)nc(SCC(=O)c2ccc(Cl)cc2)n1,> 100,82.3,12.9,67,> 100,> 100,86.4,> 100,> 100
CC(=O)Nc1ccc(C(=O)CSc2nccc(C)n2)cc1,> 100,> 100,> 100,> 100,> 100,> 100,> 100,> 100,> 100
